Bioassay records as filed in PubChem.
INS-1E GSIS act: primary screen for activators of insulin secretion dependent on glucose, INS-1E cells, GLuc reporter luminescence. INS-1E GLuc reporter insulin secretion, 2-3 h. activation, % at 16.6 µM. 0.61% of 370,000 active;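 active = lowest replicate activation of at least 40%, so every replicate reaches that level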
CDK5 p35 inh: CDK5/p35 (human) kinase inhibition | Q00535+Q15078 | Recombinant CDK5/p35, ADP-Glo luminescence, 60 min | inhibition, % at 10 µM | 0.01% of 330,000 active | AID 488839;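 active = highest replicate inhibition of at least 50% and at least 75% of replicates reaching 50%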
Target sequence (Q00535 whole entry, looked up): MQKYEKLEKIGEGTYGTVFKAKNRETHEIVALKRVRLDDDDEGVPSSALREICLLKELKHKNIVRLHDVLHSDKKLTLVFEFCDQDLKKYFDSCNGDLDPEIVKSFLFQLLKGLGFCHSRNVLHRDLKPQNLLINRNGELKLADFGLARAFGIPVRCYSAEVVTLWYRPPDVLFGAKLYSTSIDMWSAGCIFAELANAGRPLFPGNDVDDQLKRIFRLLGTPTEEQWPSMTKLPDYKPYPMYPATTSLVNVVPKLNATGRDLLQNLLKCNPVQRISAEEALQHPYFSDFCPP
Target sequence (Q15078 whole entry, looked up): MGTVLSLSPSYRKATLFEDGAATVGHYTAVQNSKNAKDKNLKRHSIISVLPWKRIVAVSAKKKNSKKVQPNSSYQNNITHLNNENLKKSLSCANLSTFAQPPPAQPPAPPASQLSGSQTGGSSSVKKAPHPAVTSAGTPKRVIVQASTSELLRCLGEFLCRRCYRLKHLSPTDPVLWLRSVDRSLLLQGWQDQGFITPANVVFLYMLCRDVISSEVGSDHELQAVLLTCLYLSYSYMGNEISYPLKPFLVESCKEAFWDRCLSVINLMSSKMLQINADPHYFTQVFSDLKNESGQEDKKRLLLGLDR
Cneo AK release: Cryptococcus neoformans lysis via adenylate kinase release; 0.2% of 360,000 active; C. neoformans lysis, adenylate kinase release luminescence, 4 h; normalised: neutral wells 0, clomiphene wells 100; lysis activity, % at 15 µM;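 active = mean lysis activity across replicates of at least 80%, whatever share of replicates individually reach that level; inactive = mean lysis activity below 80%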
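Assay system: log-phase C. neoformans yeast / Quantity: yeast cell density of 5 × 10^6 cells/mL / Medium: fresh YPD growth medium / Compound: single dose / Timing: static 4 h at 37 °C with compound, 1 h detection / Measured by: adenylate kinase release luminescence / Read-out: lysis from increased AK signal / Benchmarks: Clomiphene as positive lysis control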
dFosB activator: enhances mouse delta FosB homodimer DNA binding. P13346. purified delta FosB, TAMRA-CDK5 oligo fluorescence polarization; percent of positive-control signal above neutral wells. 0.99% of 340,000 active. AID 493131. activation, % at 25 µM;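 active = mean activation above about 17%, with every replicate also reaching it, limit read from the data, passing the limit was not always enough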
PAX8 reporter: lowers PAX8-driven luciferase in RMG-I cells; RMG-I TPO-luciferase reporter, SteadyGlo, 24 h; inhibition, % at 12.6 µM; 1.2% of 360,000 active;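 active = mean replicate inhibition at least 60% with every replicate also reaching 60%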;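 note: luciferase light reporting Pax8 driven TPO promoter activity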
Env fusion inh: inhibitors of HIV Env-mediated cell fusion. HeLa-JRFL Env/CEM21 cell fusion, luciferase. inhibition, % at 12.3 µM. 1.1% of 360,000 active. AID 651610;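 active = mean replicate inhibition score of at least 50 and every replicate individually at or above 50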
Numbers stand for hits; n = inactive; x = no result given; [ ] = another dose, or the depositor's remark. The list is not random: actives were taken first. Their share in the collection is about 2.9%.

SMILES	INS-1E GSIS act	CDK5 p35 inh	Cneo AK release	dFosB activator	PAX8 reporter	Env fusion inh
O=C1[C@H]2[C@@H](c3ccc(F)cc3)N3C(=O)N(c4cccc(Cl)c4)C(=O)[C@@]3(Cc3ccccc3)[C@H]2C(=O)N1C1CCCCC1	n	n	n	n	n	n
CC(C)NC(=O)Nc1ccc2c(c1)C(=O)N([C@@H](C)CO)C[C@H](C)[C@H](CN(C)C(=O)Nc1ccc(F)cc1)O2	n	x	n	x	n	70[16.7 µM]
C[C@H]1CN([C@@H](C)CO)C(=O)c2cccc(NS(=O)(=O)c3ccc(F)cc3)c2O[C@@H]1CN(C)C(=O)Nc1ccc(F)cc1	n	x	n	x	x	n
Cc1noc(C)c1NC(=O)Nc1ccc2c(c1)C(=O)N([C@H](C)CO)C[C@@H](C)[C@H](CN(C)S(=O)(=O)c1ccc(F)cc1)OCCCC[C@@H](C)O2	n	x	n	x	n	n
COc1ccc(S(=O)(=O)N(C)C[C@H]2OCCCC[C@H](C)Oc3ccc(NC(=O)Nc4ccccc4)cc3C(=O)N([C@@H](C)CO)C[C@@H]2C)cc1	n	x	n	x	n	n
COc1cccc(S(=O)(=O)N[C@H]2CC[C@H](CCn3cc(-c4ccccn4)nn3)O[C@@H]2CO)c1	n	x	n	x	n	n
O=C(/C=C/c1ccccc1)Nc1cccc(C(=O)O)c1	n	n	x	n	96	78
O=C(Nc1ccncc1)Nc1cccc(C(F)(F)F)c1	n	n	n	n	n	n
COc1ccc(S(=O)(=O)N(C)C[C@@H]2Oc3ccc(NC(=O)Nc4ccc(C(F)(F)F)cc4)cc3CC(=O)N([C@H](C)CO)C[C@@H]2C)cc1	n	x	n	x	78	n
O=C(c1cccs1)N(Cc1cccc(F)c1)C1CCS(=O)(=O)C1 (stereo not given)	45.8	n	n	n	n	n
C(=N\Nc1nc(Nc2ccccc2)nc(Nc2ccccc2)n1)/c1ccncc1	n	n	n	n	n	n
CO[C@H]1CN(C)C(=O)c2ccc(NC(=O)c3cnccn3)cc2OC[C@H](C)NC[C@@H]1C	n	x	x	x	x	x
CC(C)CCOC(=O)C[N+](C)(C)CCOC1CC2CCC1(C)C2(C)C (stereo not given)	n	n	x	n	n	76
O=C(NCC[C@@H]1CC[C@H](NS(=O)(=O)c2ccc(F)cc2)[C@H](CO)O1)c1ccc2c(c1)OCO2	n	x	n	x	n	n
CCOc1ccc(CCNC(=O)Nc2ccccc2C)cc1OCC	n	n	n	n	n	n
CCn1ccc(C(=O)Nc2ccccc2SC)n1	40.6	n	x	n	n	n
CO[C@H]1CN(C)C(=O)c2cc(NS(=O)(=O)CC(F)(F)F)ccc2OC[C@H](C)N(Cc2cccnc2)C[C@@H]1C	n	x	103	x	n	x
C[C@H](CO)N1C[C@H](C)[C@@H](CN(C)C(=O)C2CC2)Oc2ncc(Br)cc2C1=O	n	x	x	x	x	n
c1ccc2c(c1)CCN(c1ncnc3c1[nH]c1ccccc13)C2	x	n	n	n	x	87
O=C(COc1ccc(-c2nnc(N3CCCCC3)c3ccccc23)cc1)N1CCCCC1	x	n	n	n	x	x
CS(=O)(=O)Nc1ccc2c(c1)[C@H]1C[C@H](CC(=O)NCc3ccncc3)O[C@@H](CO)[C@H]1O2	n	x	n	x	n	n
COc1ccccc1CN1[C@H](CO)[C@@H]2c3ccccc3N(C(=O)c3ccc(F)cc3)C[C@@H]21	n	x	n	x	n	x
CCN(CC)CCCNC(=O)c1cc2cc(Cl)ccc2nc1N	n	x	x	x	n	n
Brc1ccc(-n2cc(-c3ccccc3)c3c(NN4CCOCC4)ncnc32)cc1	n	n	n	n	95	x
O=[N+]([O-])c1ccc(Nc2nc(N/N=C\c3ccc4c(c3)OCO4)nc(N3CCCCC3)n2)cc1	x	n	n	63.1	n	n
SMILES	INS-1E GSIS act	CDK5 p35 inh	Cneo AK release	dFosB activator	PAX8 reporter	Env fusion inh
COc1cc(/C=C2\SC(=S)N(C(C(=O)O)c3ccccc3)C2=O)ccc1O (stereo not given)	n	n	n	23	n	n
Cc1ccc(S(=O)(=O)N(C)C[C@H]2OCCCC[C@H](C)Oc3ccc(NS(=O)(=O)c4ccc(Cl)cc4)cc3C(=O)N([C@@H](C)CO)C[C@H]2C)cc1	n	x	n	x	n	n
Cc1cccc(C(=O)Nc2ccc3c(c2)C(=O)NC3=O)c1	n	n	n	n	n	n
COCCNc1nc2cc(-c3ccccc3)sc2c(=O)n1C	n	x	n	x	n	n
O[C@H]1C[C@H](c2ccccc2)N(CC2CCCCC2)C[C@@H]1n1cc(C2CC2)nn1	143	x	n	x	n	n
Cc1nnc(Sc2cc(NCCCO)c([N+](=O)[O-])c3nonc23)s1	74.6	n	x	n	75.3	n
CCOC(=O)N1C(=O)[C@@](c2ccc(Cl)cc2)(C(C)C)N1C(=O)OCC	n	n	n	n	69	n
CC(=O)OC1c2ccccc2C(=O)N1c1ccccc1C (stereo not given)	x	n	n	n	n	77.3
C[C@H](CO)N1C[C@H](C)[C@@H](CN(C)S(=O)(=O)c2cccs2)Oc2ccc(NC(=O)C3CC3)cc2CC1=O	n	x	n	x	n	n
C[C@@H]1CCCCO[C@@H](CN(C)Cc2ccccc2)[C@H](C)CN([C@H](C)CO)C(=O)c2cc(N(C)C)ccc2O1	n	x	x	x	n	n
Cc1ccccc1NC(=O)Nc1ccc2c(c1)C(=O)N(C)[C@@H]1CC[C@@H](CC(=O)NCC3CC3)O[C@H]1CO2	n	x	n	x	n	x
C/C=C/c1ccc([C@H]2[C@@H](CO)N(CC3CC3)[C@@H]2CNC(=O)c2ccccc2)cc1	n	x	n	x	n	x
O=C(COC(=O)C1CCC1)NC(=O)c1ccccc1	42	n	n	n	n	n
COC(=O)c1ccc(OCC(O)CNC2CCCC2)cc1 (stereo not given)	n	n	n	n	n	n
Cc1ccc(S(=O)(=O)N2CCCCC2)cc1NC(=O)CCNC(=O)c1ccc([N+](=O)[O-])cc1	n	n	n	n	n	59
CC1=C(C(=O)OCc2ccc3c(c2)OCO3)C(c2ccc(F)cc2)NC(=O)N1 (stereo not given)	n	n	n	n	x	100
Cc1ccc(NC(=O)[C@@H](Cc2ccccc2)NC(=O)[C@H]2O[C@@H](n3ccc(=O)[nH]c3=O)[C@H](O)[C@@H]2O)cc1C	51	x	x	x	n	n
COc1ccccc1C#Cc1cnc2c(c1)C(=O)N([C@H](C)CO)C[C@@H](C)[C@H](CN(C)S(=O)(=O)c1cn(C)cn1)O2	n	x	n	x	n	n
Cc1cc(C)c(O)c(-c2cc(C(=O)Nc3ccc(S(=O)(=O)N4CCOCC4)cc3)[nH]n2)c1	x	x	n	23	x	n
COc1cc(CNCc2ccccc2)cc(Cl)c1OC	n	n	n	n	n	n
O=C(C[C@H]1CC[C@@H](NC(=O)CN2CCOCC2)[C@@H](CO)O1)NC1CCC1	n	x	n	x	n	n
COc1cccc(C2=NN(C(C)=O)C(c3cccs3)C2)c1 (stereo not given)	n	n	n	n	n	n
Cc1noc(C)c1NC(=O)Nc1cccc2c1O[C@H](CN(C)Cc1ccc(-c3ccccc3)cc1)[C@@H](C)CN([C@H](C)CO)C2=O	n	x	n	x	62.0	x
CCN1CCCC1CNC(=O)c1ccc2c(c1)NC(=O)/C(=C\c1ccc(C)cc1)S2 (stereo not given)	n	n	n	39	n	n
C[C@@H]1CN([C@@H](C)CO)S(=O)(=O)c2ccc(C#CCN(C)C)cc2O[C@@H]1CN(C)Cc1ccccn1	n	x	n	x	x	n
CO[C@H]1CN(C)C(=O)c2ccc(NC(=O)c3ccccc3)cc2OC[C@H](C)N(C(C)=O)C[C@H]1C	n	x	n	x	x	x
